Source: ChEMBL document CHEMBL3098025, “Optimization of potency and pharmacokinetics of tricyclic indole derived inhibitors of HCV NS5B polymerase. Identification of ester prodrugs with improved oral pharmacokinetics” (Bioorg Med Chem, 2014)

Assays:
[1] = Inhibition of HCV1b NS5B polymerase; parameters: species or system Hepatitis C virus subtype 1b
Liver microsome [2] = experiment: Drug metabolism in human liver microsomes assessed as formation of 6-(2,5-difluorobenzyl)-2,3-dihydroxy-8-(2-oxo-1,2-dihydropyridin-3-yl)-3,6-dihydro-2H-furo[2,3-e]indole-7-carboxylic acid in presence of water; format: ADME
Liver microsome [3] = experiment: Drug metabolism in human liver microsomes assessed as formation of 2-((R)-2-((S)-4-amino-4-carboxybutanamido)-3-(carboxymethylamino)-3-oxopropylthio)-6-(2,5-difluorobenzyl)-3-hydroxy-8-(2-oxo-1,2-dihydropyridin-3-yl)-3,6-dihydro-2H-furo[2,3-e]indole-7-carboxylic acid in presence of glutathione; format: ADME
Liver microsome [4] = experiment: Drug metabolism in human liver microsomes assessed as formation of 3-(2,5-Difluoro-benzyl)-1-(2-oxo-1,2-dihydro-pyridin-3-yl)-5b,6a-dihydro-3H-6,7-dioxa-3-aza-cyclopropa[b]-as-indacene-2-carboxylic acid; format: ADME
Hepatitis C virus = experiment: Antiviral activity against HCV1b assessed as inhibition of viral replication; format: functional, organism-based, Hepacivirus hominis; conditions: genotype 1b
Outline: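 In the cell-based HCV replicon assay, viral RNA levels were measured. EC50 is the concentration giving a 50% reduction in replicon RNA.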

Liver microsome [5] = experiment: Drug metabolism in human liver microsomes assessed as formation of 6-(2,5-difluorobenzyl)-3-hydroxy-2-(methoxyamino)-8-(2-oxo-1,2-dihydropyridin-3-yl)-3,6-dihydro-2H-furo[2,3-e]indole-7-carboxylic acid in presence of NH2OCH3; format: ADME
Liver microsome [6] = experiment: Drug metabolism in human liver microsomes assessed as formation of 8-(1H-pyrrol-2-yl)-6H-furo[2,3-e]indole-7-carboxylic acid; format: ADME
[7] = AUC (0 to 6 hrs) in cynomolgus monkey at 3 mg/kg, po; format: ADME, organism-based, Macaca fascicularis; parameters: time < 6 hr, dose 3 mg/kg, route oral; conditions: plasma
[8] = AUC (0 to 6 hrs) in Sprague-Dawley rat at 10 mg/kg, po; format: ADME, organism-based; parameters: time < 6 hr, dose 10 mg/kg, route oral; conditions: plasma
Outline: (§1)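 Sprague Dawley rats received esters orally at 10 mg/kg in 0.4% methylcellulose, given as trifluoroacetate salts. Plasma levels of both the intact ester prodrug and the acid metabolite were measured. AUC was integrated over 0–6 h after dosing.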

Rattus norvegicus [9] = experiment: Prodrug conversion in Sprague-Dawley rat assessed as AUC (0 to 6 hrs) of 6-((6-Chloro-1H-benzo[d]imidazol-5-yl)methyl)-4-fluoro-8-(2-oxo-1,2-dihydropyridin-3-yl)-6H-furo[2,3-e]indole-7-carboxylic acid level at 10 mg/kg, po; format: ADME, organism-based; parameters: time < 6 hr, dose 10 mg/kg, route oral; conditions: in vivo; outline: as §1
Rattus norvegicus [10] = experiment: Prodrug conversion in Sprague-Dawley rat assessed as AUC (0 to 6 hrs) of parent compound level at 10 mg/kg, po; format: ADME, organism-based; parameters: time < 6 hr, dose 10 mg/kg, route oral; conditions: in vivo; outline: as §1
Cynomolgus monkey = experiment: Prodrug conversion in cynomolgus monkey assessed as AUC (0 to 24 hrs) of 6-((6-Chloro-1H-benzo[d]imidazol-5-yl)methyl)-4-fluoro-8-(2-oxo-1,2-dihydropyridin-3-yl)-6H-furo[2,3-e]indole-7-carboxylic acid level at 3 mg/kg, po; format: ADME, organism-based, Macaca fascicularis; parameters: time < 24 hr, dose 3 mg/kg, route oral; conditions: in vivo
Rattus norvegicus [11] = experiment: Prodrug conversion in Sprague-Dawley rat assessed as AUC (0 to 24 hrs) of 6-((6-Chloro-1H-benzo[d]imidazol-5-yl)methyl)-4-fluoro-8-(2-oxo-1,2-dihydropyridin-3-yl)-6H-furo[2,3-e]indole-7-carboxylic acid level at 10 mg/kg, po; format: ADME, organism-based; parameters: time < 24 hr, dose 10 mg/kg, route oral; conditions: in vivo
Outline: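 Dimethylaminoethyl ester prodrugs were dosed orally to rats at 10 mg/kg in 0.4% methylcellulose.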

IC50 [1]	EC50 (Hepatitis C virus)	AUC (Rattus norvegicus [9])	AUC (Rattus norvegicus [10])	Structure (SMILES)	also measured
3 nM	4 nM			O=C(O)c1c(-c2ccc[nH]c2=O)c2c3occc3c(F)cc2n1Cc1cc2cn[nH]c2cc1F	AUC(0-t) at 6 h [7]: 1000 nM·h; AUC(0-t) at 6 h [8]: 9300 nM·h
3 nM	7 nM			O=C(O)c1c(-c2ccc[nH]c2=O)c2c3occc3c(F)cc2n1Cc1cc2c(=O)cc[nH]c2cc1F	
4 nM	6 nM			Nc1cc(Cn2c(C(=O)O)c(-c3ccc[nH]c3=O)c3c4occc4c(F)cc32)c2ccccc2n1	AUC(0-t) at 6 h [7]: 400 nM·h; AUC(0-t) at 6 h [8]: 24000 nM·h
3 nM	5 nM			O=C(O)c1c(-c2ccc[nH]c2=O)c2c3occc3c(F)cc2n1Cc1cc2cn[nH]c2cc1Cl	AUC(0-t) at 6 h [8]: 5100 nM·h
3 nM	2 nM			Cc1cc2[nH]ncc2cc1Cn1c(C(=O)O)c(-c2ccc[nH]c2=O)c2c3occc3c(F)cc21	AUC(0-t) at 6 h [8]: 2100 nM·h
		2100 nM·h		O=C([O-])c1c(-c2ccc[nH]c2=O)c2c3occc3c(F)cc2n1Cc1cc2[nH]cnc2cc1Cl.[Na+]	
			100 nM·h	CCOC(=O)c1c(-c2ccc[nH]c2=O)c2c3occc3c(F)cc2n1Cc1cc2[nH]cnc2cc1Cl	

Continued, compound first:

Structure (SMILES)	IC50 [1]	EC50 (Hepatitis C virus)	AUC (Rattus norvegicus [9])	AUC (Rattus norvegicus [10])	also measured
O=C(O)c1c(-c2ccc[nH]c2=O)c2c3occc3ccc2n1Cc1cc(F)ccc1F	31 nM	160 nM			Drug metabolism (Liver microsome [2]): Active; Drug metabolism (Liver microsome [3]): Active; Drug metabolism (Liver microsome [4]): Active; Drug metabolism (Liver microsome [5]): Active; Drug metabolism (Liver microsome [6]): Active
COCCOC(=O)c1c(-c2ccc[nH]c2=O)c2c3occc3c(F)cc2n1Cc1cc2[nH]cnc2cc1Cl			1100 nM·h	200 nM·h	
CC(OC(=O)c1c(-c2ccc[nH]c2=O)c2c3occc3c(F)cc2n1Cc1cc2[nH]cnc2cc1Cl)c1ccccc1 (stereo not given)			200 nM·h	300 nM·h	
CN(C)CCOC(=O)c1c(-c2ccc[nH]c2=O)c2c3occc3c(F)cc2n1Cc1cc2[nH]cnc2cc1Cl.O=C(O)C(F)(F)F		13 nM	32500 nM·h	500 nM·h	AUC (Cynomolgus monkey): 14000 nM·h; AUC (Rattus norvegicus [11]): 208000 nM·h
CN(C)CCCOC(=O)c1c(-c2ccc[nH]c2=O)c2c3occc3c(F)cc2n1Cc1cc2[nH]cnc2cc1Cl.O=C(O)C(F)(F)F			700 nM·h	9100 nM·h	
CC(CN(C)C)OC(=O)c1c(-c2ccc[nH]c2=O)c2c3occc3c(F)cc2n1Cc1cc2[nH]cnc2cc1Cl.O=C(O)C(F)(F)F (stereo not given)			32600 nM·h	800 nM·h	
O=C(O)C(F)(F)F.O=C(OCCN1CCOCC1)c1c(-c2ccc[nH]c2=O)c2c3occc3c(F)cc2n1Cc1cc2[nH]cnc2cc1Cl			5500 nM·h	200 nM·h	
